Assay results as given in ChEMBL document CHEMBL1166011, “A bastadin with potent and selective delta-opioid receptor binding affinity from the Australian sponge Ianthella flabelliformis” (J Nat Prod, 2010).
Activity calls are given as the source filed them. No cut-off for these calls is given here.

Experiments:
Cavia porcellus [1] = species: Cavia porcellus; assay: Displacement of [3H]DPDPE from delta opioid receptor in guinea pig forebrain at 100 uM by beta plate scintillation counting
Method in brief: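 Pooled guinea pig forebrain membranes, Tris·HCl pH 7.4 prep with 37 °C 45 min preincubation to remove endogenous ligands. 1 nM [3H]DPDPE, 315 µg membrane protein, 10 µM naloxone defines nonspecific binding; 90 min rt. Single 100 µM screen, 2% final DMSO. Glass fiber B filtration, scintillation counting. % activity = 100 − % control.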

Cavia porcellus [2] = species: Cavia porcellus; assay: Displacement of [3H]DAMGO from mu opioid receptor in guinea pig forebrain at 100 uM by beta plate scintillation counting
Method in brief: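 Guinea pig forebrain membranes (pooled, homogenized in 50 mM Tris·HCl pH 7.4, preincubated 37 °C 45 min to strip endogenous ligands, washed). 1 nM [3H]DAMGO, 315 µg protein, nonspecific binding with 10 µM naloxone; 90 min rt. Compound at 100 µM in 2% final DMSO. Filtration onto glass fiber B mats. % activity = 100 − % control, specific binding.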

Cavia porcellus [3] = species: Cavia porcellus; assay: Displacement of [3H]U69593 from kappa opioid receptor in guinea pig cerebellum at 100 uM by beta plate scintillation counting; format: tissue-based
Method in brief: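 Pooled guinea pig cerebellum membranes (Tris·HCl pH 7.4, endogenous ligands removed at 37 °C 45 min). 1 nM [3H]U69593, 190 µg protein, 10 µM naloxone for nonspecific binding; 90 min rt. Tested up to 100 µM, 2% final DMSO. Filtration onto glass fiber B mats presoaked in 0.01% polyethylenimine; % activity from specific binding.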

[4] = Displacement of [3H]DPDPE from delta opioid receptor in guinea pig forebrain by beta plate scintillation counting; parameters: species or system Cavia porcellus
Method in brief: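 Delta binding on pooled guinea pig forebrain membranes with 1 nM [3H]DPDPE, 315 µg protein, 10 µM naloxone for nonspecific binding; 90 min rt, filtration onto glass fiber B mats. Concentration-response over 11 treatment levels, 2% final DMSO. IC50 and Ki from nonlinear least-squares fitting, model testing by ANOVA.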

Cavia porcellus [5] = species: Cavia porcellus; assay: Selectivity for guinea pig delta opioid receptor over guinea pig mu opioid receptor
Cavia porcellus [6] = species: Cavia porcellus; assay: Selectivity for guinea pig delta opioid receptor over guinea pig kappa opioid receptor
[7] = Displacement of [3H]DAMGO from mu opioid receptor in guinea pig forebrain by beta plate scintillation counting
[8] = Displacement of [3H]U69593 from kappa opioid receptor in guinea pig cerebellum by beta plate scintillation counting

SMILES | inhibition (Cavia porcellus [1]) [%] | inhibition (Cavia porcellus [2]) | Activity (Cavia porcellus [3]) | IC50 [4] [µM] | Ki [4] [µM] | Selectivity ratio (Cavia porcellus [5]) | Selectivity ratio (Cavia porcellus [6]) | Ki [7] [µM] | Ki [8] [µM]
O=C1N/C=C/c2ccc(c(Br)c2)Oc2cc(ccc2OS(=O)(=O)O)CCNC(=O)/C(=N/O)C(O)c2cc(Br)c(c(Br)c2)Oc2cc(cc(Br)c2O)C/C1=N\O (stereo not given) | 86 | 39% | inactive | – | – | – | – | – | –
O=C1N/C=C/c2ccc(c(Br)c2)Oc2cc(ccc2OS(=O)(=O)O)CCNC(=O)/C(=N/O)Cc2cc(Br)c(c(Br)c2)Oc2cc(cc(Br)c2O)C/C1=N\O | 87 | 57% | inactive | – | – | – | – | – | –
O=C1NCC(O)c2ccc(c(Br)c2)Oc2cc(ccc2O)CCNC(=O)/C(=N/O)C(O)c2cc(Br)c(c(Br)c2)Oc2cc(cc(Br)c2OS(=O)(=O)O)C/C1=N\O (stereo not given) [BASTADIN 26] | – | inactive | inactive | 0.206 | 0.1 | > 1000 | > 1000 | – | –
C=CCN1CC[C@]23c4c5ccc(O)c4O[C@H]2C(=O)CC[C@@]3(O)[C@H]1C5 [NALOXONE] | – | – | – | – | 0.03 | – | – | 0.0039 | 0.0026
